Measurements from ChEMBL document CHEMBL1157807, “NO-releasing esters show carbonic anhydrase inhibitory action against human isoforms I and II” (Bioorg Med Chem, 2010).

Experiments:
Carbonic anhydrase 1 [1] = biological target: T1, Carbonic anhydrase 1 (Homo sapiens, UniProt P00915); assay: Uncompetitive inhibition of human carbonic anhydrase 1 esterase activity by Lineweaver-Burke plot analysis
Outline: (§1)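 Erythrocyte-purified human isozyme in the 4-nitrophenylacetate esterase assay, read at 348 nm over 3 min at 25 °C in Tris–SO4 pH 7.4. Three inhibitor concentrations are each tested against five substrate concentrations (0.15–0.75 mM). Ki and inhibition mode are taken from Lineweaver–Burk plots.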

Carbonic anhydrase 2 [2] = biological target: T2, Carbonic anhydrase 2 (Homo sapiens, UniProt P00918); assay: Inhibition of human carbonic anhydrase 2 esterase activity by spectrophotometry; details: read-out: I50
Outline: (§2)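 Enzyme purified from human erythrocytes. Esterase activity is followed as 4-nitrophenylacetate conversion to 4-nitrophenylate by absorbance at 348 nm over 3 min at 25 °C, in Tris–SO4 buffer pH 7.4. A reference cuvette lacks enzyme. Each inhibitor concentration is run in triplicate, with uninhibited control activity set to 100%. IC50 is read from %activity vs [inhibitor] plots.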

Carbonic anhydrase 2 [3] = biological target: T2, Carbonic anhydrase 2; assay: Noncompetitive inhibition of human carbonic anhydrase 2 esterase activity by Lineweaver-Burke plot analysis; outline: as §1
Carbonic anhydrase 1 [4] = biological target: T1, Carbonic anhydrase 1; assay: Competitive inhibition of human carbonic anhydrase 1 esterase activity by Lineweaver-Burke plot analysis; outline: as §1
Carbonic anhydrase 1 [5] = biological target: T1, Carbonic anhydrase 1; assay: Inhibition of human carbonic anhydrase 1 esterase activity by spectrophotometry; details: read-out: I50; outline: as §2
Carbonic anhydrase 2 [6] = biological target: T2, Carbonic anhydrase 2; assay: Competitive inhibition of human carbonic anhydrase 2 esterase activity by Lineweaver-Burke plot analysis; outline: as §1
Carbonic anhydrase 1 [7] = biological target: T1, Carbonic anhydrase 1; assay: Noncompetitive inhibition of human carbonic anhydrase 1 esterase activity by Lineweaver-Burke plot analysis; outline: as §1
Carbonic anhydrase 2 [8] = biological target: T2, Carbonic anhydrase 2; assay: Uncompetitive inhibition of human carbonic anhydrase 2 esterase activity by Lineweaver-Burke plot analysis; outline: as §1

T1 sequence (P00915 whole entry): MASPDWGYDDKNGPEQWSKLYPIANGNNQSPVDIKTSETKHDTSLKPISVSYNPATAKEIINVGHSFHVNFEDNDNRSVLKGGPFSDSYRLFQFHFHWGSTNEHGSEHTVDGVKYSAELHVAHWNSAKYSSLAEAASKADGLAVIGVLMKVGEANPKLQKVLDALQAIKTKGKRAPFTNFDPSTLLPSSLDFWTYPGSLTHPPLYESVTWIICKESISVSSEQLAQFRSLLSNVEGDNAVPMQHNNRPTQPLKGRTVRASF

SMILES	Ki (Carbonic anhydrase 1 [1]) [mM]	IC50 (Carbonic anhydrase 2 [2]) [mM]	Ki (Carbonic anhydrase 2 [3]) [mM]	Ki (Carbonic anhydrase 1 [4]) [mM]	IC50 (Carbonic anhydrase 1 [5]) [mM]	Ki (Carbonic anhydrase 2 [6]) [mM]	Ki (Carbonic anhydrase 1 [7]) [mM]	Ki (Carbonic anhydrase 2 [8]) [mM]
O=[N+]([O-])O[C@@H](CO)c1ccccc1 (single isomer, unassigned)	288	0.632	1.14	–	–	–	–	–
O=[N+]([O-])O[C@@H]1CC2CCC1[C@@H]2O (stereo partly drawn)	–	0.0651	–	13.6	7.13	0.121	–	–
O=[N+]([O-])O[C@H]1CCCCCC[C@@H]1O	–	0.181	0.267	–	23	–	45.2	–
O=[N+]([O-])O[C@H]1CC2CCC1[C@@H]2O (stereo partly drawn)	–	0.0731	–	17.2	9.1	0.133	–	–
O=[N+]([O-])O[C@@H]1CC[C@H](Br)[C@@H]2CC[C@H]1O2	–	0.11	–	–	12.1	–	22.5	0.223
O=[N+]([O-])O[C@H]1CC/C=C\CC[C@@H]1O (racemic)	–	0.243	0.541	–	21	–	41.8	–
O=[N+]([O-])O[C@H]1CCCC[C@@H]1O	–	0.56	0.986	–	–	–	221	–
O=[N+]([O-])O[C@H]1CC=CC[C@@H]1O (racemic)	–	0.79	1.37	–	–	–	274	–
O=[N+]([O-])O[C@@H]1CC2c3ccccc3C1[C@@H]2O (stereo partly drawn)	–	0.0981	–	18.7	10.2	0.196	–	–
